Measured values: ChEMBL document CHEMBL1122273, “5-sulfamoylorthanilic acids, a sulfonamide series with salidiuretic activity” (J Med Chem, 1983)

Assays:
Canis familiaris [1] = test: Saluretic activity in the dog measured as concentration of Na+ in urinary excretion (2 animals/dose) at (dose 0.025 mg/Kg, perorally); assay type: functional, Canis lupus familiaris, Urine
In short: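 Male beagles trained to rest on a table and to accept stomach tube and catheter. Food withdrawn 24 h before, tap water ad libitum. Bladder emptied by catheter, then 20 mL/kg tap water by stomach tube. Catheterized hourly up to 8 h with 4 mL/kg water orally each time; first 2 h urine served as control. Oral dosing after second catheterization. Pooled 1–6 h urine; Na⁺/K⁺ by flame photometry, Cl⁻ argentometrically.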

Canis familiaris [2] = test: sodium excretion collected at 1-6 hr time after oral administration in dog (four animals per dose) dosed at 3.12 mg/kg.; assay type: functional, Canis lupus familiaris
In short: (§1)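 Trained male beagles, four per dose, fasted 24 h with tap water ad libitum. After bladder emptying, given 20 mL/kg tap water by stomach tube, then 4 mL/kg at each hourly catheterization; 2 h control collection, then oral dosing. Urine volume and Na⁺ (flame photometry) reported for 1–6, 7–24 and 1–24 h post-dose periods.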

Canis familiaris [3] = test: sodium excretion collected at 7-24 hr time after oral administration in dog (four animals per dose) dosed at 0.39 mg/kg.; assay type: functional, Canis lupus familiaris
In short: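 Trained male beagles, food withdrawn 24 h beforehand with tap water ad libitum. Bladder emptied by catheter, then 20 mL/kg tap water by stomach tube. Catheterized hourly (up to 8 h) with 4 mL/kg water orally each time. First 2 h of urine served as control. Compound given orally after second catheterization. Na⁺ measured flame-photometrically, in mequiv/kg.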

Canis familiaris [4] = test: urinary excretion collected at 7-24 hr time after oral administration in dog (four animals per dose) dosed at 0.39 mg/kg.; assay type: functional, Canis lupus familiaris, Urine
[5] = It is the ratio, measured as saluretic activity in the dog as concentration of Na+ in urinary excretion (dose 1.56 mg/Kg, po) to that of K; assay type: functional, Urine
In short: (§2)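 Trained male beagles, fasted 24 h with tap water ad libitum. Bladder emptied by catheter, then 20 mL/kg tap water by stomach tube, with 4 mL/kg water at each hourly catheterization up to 8 h. The first 2 h of urine served as control. Oral dosing came after the second catheterization, and 1–6 h urine was pooled. Na⁺ and K⁺ were measured by flame photometry, Cl⁻ argentometrically, in mequiv/kg.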

Canis familiaris [6] = test: Diuretic activity in the dog (2 animals/dose) at (dose 12.5 mg/Kg), when administered perorally; assay type: functional, Canis lupus familiaris, Urine; in short: as §2
Canis familiaris [7] = test: Urinary excretion collected at 1-6 hr time after oral administration in dog (four animals per dose) at dose 1.56 mg/kg.; assay type: functional, Canis lupus familiaris, Urine; in short: as §1
Canis familiaris [8] = test: sodium excretion collected at 1-6 hr time after oral administration in dog (four animals per dose) at dose 0.39 mg/kg.; assay type: functional, Canis lupus familiaris; in short: as §1
Canis familiaris [9] = test: Urinary excretion collected at 7-24 hr time after oral administration in dog (four animals per dose) at dose 6.25 mg/kg.; assay type: functional, Canis lupus familiaris, Urine; in short: as §1
[10] = It is the ratio, measured as saluretic activity in the dog as concentration of Na+ in urinary excretion (dose 1.56 mg/Kg, perorally) to that of K; assay type: functional, Urine; in short: as §2
Rattus norvegicus = organism: Rattus norvegicus; test: Effect on inulin U/P ratio in rats in comparison to furosemide activity

Compound | Saluretic activity (Canis familiaris [1]) | Na+ excretion (Canis familiaris [2]) | Na+ excretion (Canis familiaris [3]) | Urinary excretion (Canis familiaris [4]) | Ratio [5] | Diuretic activity (Canis familiaris [6]) | Urinary excretion (Canis familiaris [7]) | Na+ excretion (Canis familiaris [8]) | Urinary excretion (Canis familiaris [9]) | Ratio [10] | Ratio (Rattus norvegicus)
CN(c1ccccc1)c1cc(NCc2ccco2)c(S(=O)(=O)[O-])cc1S(N)(=O)=O.[Na+] | 0.45 m equiv 6hr-1 kg-1 | 4.39 mequiv kg-1 | 0.55 mequiv kg-1 | 20.4 mL/kg | 4.9 |  |  |  |  |  | 
NS(=O)(=O)c1cc(S(=O)(=O)[O-])c(NCc2ccco2)cc1Oc1ccccc1.[Na+] |  |  |  |  |  | 74.3 ml kg-1 6hr-1 | 61.1 mL/kg | 1.57 mequiv kg-1 | 38.3 mL/kg | 4.9 | 7.66
